Reference: ChEMBL document CHEMBL1142719 (J Med Chem, 2005)

Key:
Adenosine receptor A1 = molecular target: T1, Adenosine receptor A1 (Homo sapiens, UniProt P30542); test: Inhibition of [3H]R-PIA binding to human Adenosine A1 receptor expressed in CHO cells; type: cell-based
T1 sequence (P30542 whole entry): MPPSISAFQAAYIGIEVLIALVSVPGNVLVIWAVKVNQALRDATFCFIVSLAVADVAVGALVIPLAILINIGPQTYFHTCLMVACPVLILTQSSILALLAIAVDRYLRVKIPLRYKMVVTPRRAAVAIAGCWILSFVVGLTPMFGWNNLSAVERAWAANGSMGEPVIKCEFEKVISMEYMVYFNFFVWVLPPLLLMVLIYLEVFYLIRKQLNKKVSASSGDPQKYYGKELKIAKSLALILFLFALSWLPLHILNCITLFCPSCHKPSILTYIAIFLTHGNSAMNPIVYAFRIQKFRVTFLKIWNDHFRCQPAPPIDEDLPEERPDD

[1] = molecular target: T2, Adenosine receptor A2b (Homo sapiens) (UniProt P29275); test: Relative activation of human Adenosine A2B receptor at 10 uM treatment compared to 10 uM Cl-IB-MECA; type: functional
T2 sequence (whole entry): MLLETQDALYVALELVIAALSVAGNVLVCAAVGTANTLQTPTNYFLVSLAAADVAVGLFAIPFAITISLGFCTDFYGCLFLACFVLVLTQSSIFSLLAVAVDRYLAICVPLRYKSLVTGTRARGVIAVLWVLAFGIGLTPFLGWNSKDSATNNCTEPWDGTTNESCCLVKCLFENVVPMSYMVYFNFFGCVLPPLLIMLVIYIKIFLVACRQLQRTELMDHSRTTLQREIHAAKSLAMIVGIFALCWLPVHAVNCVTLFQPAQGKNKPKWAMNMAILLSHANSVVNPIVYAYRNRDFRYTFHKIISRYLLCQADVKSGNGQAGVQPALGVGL

Adenosine receptor A3 [2] = molecular target: T3, Adenosine receptor A3 (Rattus norvegicus, UniProt P28647); test: Inhibition of [125I]AB-MECA binding to rat Adenosine A3 receptor expressed in CHO cells; type: cell-based
T3 sequence (P28647 whole entry): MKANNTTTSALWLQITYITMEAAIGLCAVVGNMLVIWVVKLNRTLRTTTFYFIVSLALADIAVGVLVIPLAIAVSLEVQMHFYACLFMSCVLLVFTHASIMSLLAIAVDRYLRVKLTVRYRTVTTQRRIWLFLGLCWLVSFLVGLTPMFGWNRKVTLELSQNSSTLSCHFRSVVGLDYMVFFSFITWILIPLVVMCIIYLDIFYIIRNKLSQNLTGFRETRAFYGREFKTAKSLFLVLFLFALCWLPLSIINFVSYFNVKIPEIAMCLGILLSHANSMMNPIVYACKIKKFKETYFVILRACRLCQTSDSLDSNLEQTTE

Adenosine receptor A3 [3] = molecular target: T4, Adenosine receptor A3 (Homo sapiens, UniProt P0DMS8); test: Inhibition of [125I]-AB-MECA binding to human Adenosine A3 receptor expressed in CHO cells; type: cell-based
T4 sequence (P0DMS8 whole entry): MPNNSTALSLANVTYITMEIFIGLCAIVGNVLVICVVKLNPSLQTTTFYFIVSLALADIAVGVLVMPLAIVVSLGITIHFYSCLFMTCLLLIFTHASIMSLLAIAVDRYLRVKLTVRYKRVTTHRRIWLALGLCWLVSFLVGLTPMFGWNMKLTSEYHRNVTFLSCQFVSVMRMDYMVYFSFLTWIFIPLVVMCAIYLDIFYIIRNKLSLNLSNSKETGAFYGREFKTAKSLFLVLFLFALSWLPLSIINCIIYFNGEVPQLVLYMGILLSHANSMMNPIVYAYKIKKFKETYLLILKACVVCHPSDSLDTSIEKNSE

Adenosine receptor A2a [4] = molecular target: T5, Adenosine receptor A2a (Homo sapiens, UniProt P29274); test: Displacement of [3H]-CGS- 21680 from human Adenosine A2A receptor expressed in CHO cells at 10 uM; type: cell-based
T5 sequence (P29274 whole entry): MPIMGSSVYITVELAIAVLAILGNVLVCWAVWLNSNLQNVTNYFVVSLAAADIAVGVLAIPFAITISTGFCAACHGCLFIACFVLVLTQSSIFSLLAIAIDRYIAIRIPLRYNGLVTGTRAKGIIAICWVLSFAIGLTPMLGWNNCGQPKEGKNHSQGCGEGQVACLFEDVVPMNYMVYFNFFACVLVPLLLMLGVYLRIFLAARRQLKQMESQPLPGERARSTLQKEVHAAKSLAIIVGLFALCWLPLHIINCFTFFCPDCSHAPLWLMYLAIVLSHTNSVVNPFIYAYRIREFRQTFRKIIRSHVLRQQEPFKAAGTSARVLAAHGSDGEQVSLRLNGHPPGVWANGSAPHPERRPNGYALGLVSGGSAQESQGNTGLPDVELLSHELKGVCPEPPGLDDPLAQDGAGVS
How it was run: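 Human A2A receptor stably expressed in adherent CHO cells. Competition binding used [3H]CGS 21680 as the radioligand.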

[5] = molecular target: T6, Adenosine receptor A3 (Homo sapiens) (UniProt P0DMS8); test: Relative activation of human Adenosine A3 receptor expressed in CHO cells at 10 uM treatment compared to 10 uM Cl-IB-MECA; type: functional, cell-based
T6 sequence (whole entry): T4 sequence (P0DMS8 whole entry)

Adenosine receptor A2a [6] = molecular target: T5, Adenosine receptor A2a; test: Inhibition of [3H]-CGS- 21680 binding to human Adenosine A2A receptor expressed in CHO cells; type: cell-based

SMILES | Activation [1] | Ki (Adenosine receptor A3 [2]) | Displacement (Adenosine receptor A2a [4]) | Activation [5] | Ki (Adenosine receptor A2a [6]) | Ki (Adenosine receptor A1) | Ki (Adenosine receptor A3 [3]) | Inhibition (Adenosine receptor A1; cho)
CNc1ncnc2c1ncn2[C@@H]1O[C@H](CO)[C@@H](O)[C@H]1O | 16% | 6.4 µM | 17% | – | – | 6 µM | 0.0093 µM | –
CNC(=O)[C@@]12C[C@@H]1[C@@H](n1cnc3c(NC)nc(Cl)nc31)[C@H](O)[C@@H]2O | – | – | 6% | 104% | – | – | – | –
CNc1nc(N)nc2c1ncn2[C@@H]1O[C@H](CO)[C@@H](O)[C@H]1O | 11% | > 10 µM | 15% | 98% | – | – | – | –
CNC(=O)[C@]12C[C@@H]1[C@@H](n1cnc3c(NCc4cc(OC)ccc4OC)nc(Cl)nc31)[C@H](O)[C@@H]2O | 0% | – | 52% | 107% | – | 1.6 µM | 0.0014 µM | –
CNC(=O)[C@]12C[C@@H]1[C@@H](n1cnc3c(NCc4cccc(Br)c4)nc(Cl)nc31)[C@H](O)[C@@H]2O | 38% | 0.00076 µM | – | 100% | 1.3 µM | 0.27 µM | 0.00038 µM | –
OC[C@H]1O[C@@H](n2cnc3c(NC4CC4c4ccccc4)ncnc32)[C@H](O)[C@@H]1O (stereo not given in full) | 26% | 0.4 µM | – | 101% | 2.5 µM | – | – | –
CNC(=O)[C@@]12C[C@@H]1[C@@H](n1cnc3c(NCc4cc(Cl)ccc4OC)nc(Cl)nc31)[C@H](O)[C@@H]2O | 37% | – | – | – | 1.2 µM | – | – | –
OC[C@@]12C[C@@H]1[C@@H](n1cnc3c(NCc4cccc(I)c4)ncnc31)[C@H](O)[C@@H]2O | – | – | – | 13% | 0.86 µM | 0.035 µM | 0.0092 µM | –
CNC(=O)[C@@]12C[C@@H]1[C@@H](n1cnc3c(NCc4cccc(Cl)c4)nc(Cl)nc31)[C@H](O)[C@@H]2O | 38% | 0.001 µM | – | – | 2.3 µM | 0.26 µM | – | –
CNC(=O)[C@]12C[C@@H]1[C@@H](n1cnc3c(NCc4ccccc4C)nc(Cl)nc31)[C@H](O)[C@@H]2O | 24% | – | – | – | 3.8 µM | – | – | –
CNC(=O)[C@]12C[C@@H]1[C@@H](n1cnc3c(NCC(c4ccccc4)c4ccccc4)nc(Cl)nc31)[C@H](O)[C@@H]2O | 46% | 0.01 µM | – | 107% | 1.6 µM | 1.3 µM | 0.00069 µM | –
CNC(=O)[C@]12C[C@@H]1[C@@H](n1cnc3c(NCc4cc(Cl)ccc4Cl)nc(Cl)nc31)[C@H](O)[C@@H]2O | 32% | – | – | – | 1.3 µM | – | – | –
OC[C@H]1O[C@@H](n2cnc3c(NCc4cccc(Cl)c4)ncnc32)[C@H](O)[C@@H]1O | – | 0.035 µM | – | 80% | – | – | 0.0044 µM | –
CNC(=O)[C@]12C[C@@H]1[C@@H](n1cnc3c(NCc4cccc(Cl)c4)nc(SC)nc31)[C@H](O)[C@@H]2O | – | – | 52% | 100% | – | 0.61 µM | 0.0015 µM | –
CNC(=O)[C@]12C[C@@H]1[C@@H](n1cnc3c(NCc4cccc(C#CCO)c4)nc(Cl)nc31)[C@H](O)[C@@H]2O | 28% | – | 56% | – | – | – | – | –
CNC(=O)[C@]12C[C@@H]1[C@@H](n1cnc3c(NC4CC4c4ccccc4)nc(Cl)nc31)[C@H](O)[C@@H]2O (stereo not given in full) | 48% | – | – | – | 4.8 µM | – | – | –
CNC(=O)[C@]12C[C@@H]1[C@@H](n1cnc3c(NCc4cc(Cl)ccc4OCC(N)=O)nc(Cl)nc31)[C@H](O)[C@@H]2O | – | – | – | – | 0.8 µM | – | – | –
COc1ccc(Cl)cc1CNc1ncnc2c1ncn2[C@@H]1O[C@H](CO)[C@@H](O)[C@H]1O | 57% | – | – | – | 0.4 µM | – | – | –
CNC(=O)[C@]12C[C@@H]1[C@@H](n1cnc3c(NC)nc(N)nc31)[C@H](O)[C@@H]2O | – | – | 17% | – | – | – | – | –
OC[C@H]1O[C@@H](n2cnc3c(NCC(c4ccccc4)c4ccccc4)ncnc32)[C@H](O)[C@@H]1O | 70% | 0.54 µM | – | 0% | – | – | – | –
OC[C@H]1O[C@@H](n2cnc3c(NCc4cccnc4)ncnc32)[C@H](O)[C@@H]1O | – | 0.29 µM | – | 100% | 2.3 µM | 0.042 µM | 0.0045 µM | –
CNC(=O)[C@]12C[C@@H]1[C@@H](n1cnc3c(NCc4cc(Cl)ccc4OCc4ccccc4)nc(Cl)nc31)[C@H](O)[C@@H]2O | 49% | 0.011 µM | – | 110% | 0.85 µM | 1.2 µM | 0.0052 µM | –
CNC(=O)[C@]12C[C@@H]1[C@@H](n1cnc3c(NCc4cc(C#CCO)ccc4Cl)nc(Cl)nc31)[C@H](O)[C@@H]2O | 6% | – | 12% | 108% | – | – | 0.217 µM | 14%
Cc1ccccc1CNc1ncnc2c1ncn2[C@@H]1O[C@H](CO)[C@@H](O)[C@H]1O | – | 0.038 µM | – | 100% | – | – | – | –

Second part, led by results:

Activation [1] | Ki (Adenosine receptor A3 [2]) | Displacement (Adenosine receptor A2a [4]) | Activation [5] | Ki (Adenosine receptor A2a [6]) | SMILES | Ki (Adenosine receptor A1) | Ki (Adenosine receptor A3 [3]) | Inhibition (Adenosine receptor A1; cho)
46% | – | – | – | 0.43 µM | CNC(=O)[C@]12C[C@@H]1[C@@H](n1cnc3c(NCc4cc(I)ccc4OC)nc(Cl)nc31)[C@H](O)[C@@H]2O | – | – | –
– | – | – | – | 1.1 µM | CNC(=O)[C@]12C[C@@H]1[C@@H](n1cnc3c(NCc4ccc(N)c(I)c4)nc(Cl)nc31)[C@H](O)[C@@H]2O | – | – | –
58% | – | – | – | 0.48 µM | CNC(=O)[C@]12C[C@@H]1[C@@H](n1cnc3c(NCc4cc(I)ccc4Cl)nc(Cl)nc31)[C@H](O)[C@@H]2O | – | – | –
– | – | – | 100% | – | CNC(=O)[C@@]12C[C@@H]1[C@@H](n1cnc3c(NCc4cccc(I)c4)ncnc31)[C@H](O)[C@@H]2O | – | – | –
– | – | – | 100% | – | CNC(=O)[C@@]12C[C@@H]1[C@@H](n1cnc3c(NCc4cccc(I)c4)nc(Cl)nc31)[C@H](O)[C@@H]2O | – | – | –
0% | – | – | – | – | CNC(=O)[C@H]1O[C@@H](n2cnc3c(NCc4cccc(I)c4)ncnc32)[C@H](O)[C@@H]1O | – | – | –
46% | – | – | – | 3.7 µM | CNC(=O)[C@]12C[C@@H]1[C@@H](n1cnc3c(NCc4cccc(C)c4)nc(Cl)nc31)[C@H](O)[C@@H]2O | – | – | –
4% | – | 33% | – | – | CNC(=O)C12C[C@@H]1[C@@H](n1cnc3c(NCc4cccnc4)nc(Cl)nc31)[C@H](O)[C@@H]2O (single isomer, unassigned) | – | – | –
0% | – | – | – | – | CNC(=O)[C@H]1O[C@@H](n2cnc3c(NCc4cccc(I)c4)nc(Cl)nc32)[C@H](O)[C@@H]1O | – | – | –
28% | – | – | – | 5.1 µM | CNC(=O)[C@]12C[C@@H]1[C@@H](n1cnc3c(NCc4cccc(F)c4)nc(Cl)nc31)[C@H](O)[C@@H]2O | – | – | –
22% | – | 28% | – | – | CNC(=O)[C@]12C[C@@H]1[C@@H](n1cnc3c(NCc4ccc(N)cc4)nc(Cl)nc31)[C@H](O)[C@@H]2O | – | – | –
– | – | – | 3% | 1.6 µM | OC[C@@]12C[C@@H]1[C@@H](n1cnc3c(NCc4cccc(I)c4)nc(Cl)nc31)[C@H](O)[C@@H]2O | 0.065 µM | 0.0019 µM | –
– | – | 43% | – | – | CNC(=O)[C@]12C[C@@H]1[C@@H](n1cnc3c(NCc4cccc(Cl)c4)nc(I)nc31)[C@H](O)[C@@H]2O | – | – | –
16% | – | – | 0% | – | OC[C@H]1O[C@@H](n2cnc3c(NCc4cccc(I)c4)nc(Cl)nc32)[C@H](O)[C@@H]1O | 0.017 µM | – | –
58% | – | – | 46% | – | OC[C@H]1O[C@@H](n2cnc3c(NCc4cccc(I)c4)ncnc32)[C@H](O)[C@@H]1O | 0.0074 µM | – | –
